Experimental data as given in ChEMBL document CHEMBL3286193, “Discovery of a series of 2,5-diaminopyrimidine covalent irreversible inhibitors of Bruton's tyrosine kinase with in vivo antitumor activity” (J Med Chem, 2014).
≈ marks a conversion by molar mass, not a printed value. Calls of active or inactive are those of the source. No cut-off for these calls is given here.

Tests used:
[1] = biological target: T1, Tyrosine-protein kinase BTK (Homo sapiens, UniProt Q06187); experiment: Inhibition of Btk (unknown origin) after 1 hr by HTRF assay
T1 sequence (Q06187 whole entry): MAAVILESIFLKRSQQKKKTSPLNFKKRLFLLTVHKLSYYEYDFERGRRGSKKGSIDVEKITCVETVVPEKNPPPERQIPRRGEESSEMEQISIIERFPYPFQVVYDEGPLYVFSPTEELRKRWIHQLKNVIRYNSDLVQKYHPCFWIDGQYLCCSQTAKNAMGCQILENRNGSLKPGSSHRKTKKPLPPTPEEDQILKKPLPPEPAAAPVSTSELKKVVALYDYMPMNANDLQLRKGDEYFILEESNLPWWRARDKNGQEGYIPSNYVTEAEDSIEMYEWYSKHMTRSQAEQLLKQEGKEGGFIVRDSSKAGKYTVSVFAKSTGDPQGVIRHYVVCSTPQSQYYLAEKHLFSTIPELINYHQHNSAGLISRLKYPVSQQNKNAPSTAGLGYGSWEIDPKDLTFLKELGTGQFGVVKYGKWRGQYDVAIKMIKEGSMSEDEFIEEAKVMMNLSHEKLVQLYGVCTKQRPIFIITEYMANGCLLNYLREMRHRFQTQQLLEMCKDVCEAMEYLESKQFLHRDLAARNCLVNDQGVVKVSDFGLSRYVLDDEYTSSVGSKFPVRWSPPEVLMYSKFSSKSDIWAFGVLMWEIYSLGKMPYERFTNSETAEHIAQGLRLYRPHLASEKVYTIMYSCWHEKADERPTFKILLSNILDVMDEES
Summary of the method: (§1)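 Recombinant kinases tested by HTRF KinEase protocol. Enzyme preincubated with inhibitor for a fixed 10 min. IC50 values are means of duplicates.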

[2] = biological target: Receptor tyrosine-protein kinase erbB-4 (Homo sapiens, UniProt Q15303); experiment: Inhibition of HER4 (unknown origin) after 1 hr by HTRF assay; summary of the method: as §1
Chain of Receptor tyrosine-protein kinase erbB-4 (Q15303 whole entry): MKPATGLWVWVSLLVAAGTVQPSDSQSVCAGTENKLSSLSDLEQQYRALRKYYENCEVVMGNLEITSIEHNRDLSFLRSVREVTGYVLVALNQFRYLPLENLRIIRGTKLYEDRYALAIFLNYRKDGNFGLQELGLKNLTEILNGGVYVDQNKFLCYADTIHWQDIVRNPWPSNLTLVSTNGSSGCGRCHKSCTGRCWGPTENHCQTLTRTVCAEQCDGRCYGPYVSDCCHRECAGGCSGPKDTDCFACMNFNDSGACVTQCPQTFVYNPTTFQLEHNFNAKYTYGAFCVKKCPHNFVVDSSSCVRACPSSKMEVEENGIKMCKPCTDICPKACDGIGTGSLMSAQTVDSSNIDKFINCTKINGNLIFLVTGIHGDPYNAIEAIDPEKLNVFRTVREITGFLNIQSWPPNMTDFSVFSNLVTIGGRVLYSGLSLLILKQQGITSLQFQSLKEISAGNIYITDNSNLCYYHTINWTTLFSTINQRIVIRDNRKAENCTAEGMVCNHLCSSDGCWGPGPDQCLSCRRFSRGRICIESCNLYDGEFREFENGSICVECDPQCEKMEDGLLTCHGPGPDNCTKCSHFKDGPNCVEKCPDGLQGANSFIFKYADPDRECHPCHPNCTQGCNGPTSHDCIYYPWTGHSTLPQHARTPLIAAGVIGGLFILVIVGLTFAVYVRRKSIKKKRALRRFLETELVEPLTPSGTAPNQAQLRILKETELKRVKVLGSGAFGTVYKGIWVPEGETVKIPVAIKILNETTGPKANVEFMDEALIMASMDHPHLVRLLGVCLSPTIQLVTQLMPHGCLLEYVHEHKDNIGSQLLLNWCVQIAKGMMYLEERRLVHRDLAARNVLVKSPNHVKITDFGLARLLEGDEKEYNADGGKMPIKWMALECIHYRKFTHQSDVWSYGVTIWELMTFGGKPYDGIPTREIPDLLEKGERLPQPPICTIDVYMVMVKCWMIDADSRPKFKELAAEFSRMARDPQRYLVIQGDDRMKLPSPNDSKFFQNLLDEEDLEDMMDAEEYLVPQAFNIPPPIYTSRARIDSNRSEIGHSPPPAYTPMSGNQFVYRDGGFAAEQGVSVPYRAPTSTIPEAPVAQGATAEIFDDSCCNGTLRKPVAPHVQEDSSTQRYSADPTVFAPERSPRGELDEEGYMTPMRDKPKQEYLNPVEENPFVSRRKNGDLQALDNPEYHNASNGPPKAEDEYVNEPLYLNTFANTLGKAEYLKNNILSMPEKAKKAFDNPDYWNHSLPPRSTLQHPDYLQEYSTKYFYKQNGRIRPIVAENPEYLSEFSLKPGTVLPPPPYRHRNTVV

[3] = Half life in ICR mouse at 1 mg/kg, iv by LC-MS analysis; type: ADME, organism-based; parameters: dose 1 mg/kg, route intravenous; settings: in vivo
Summary of the method: (§2)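 ICR mice (n = 3) given a single intravenous injection at 1 mg/kg. Blood sampled at various time points and analyzed by LC−MS to derive t1/2, CL and Vss.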

WSU-NHL = experiment: Cytotoxicity against human WSU-NHL cells assessed as growth inhibition after 72 hrs by CellTiter-Glo luminescent cell viability assay; type: functional
Summary of the method: (§3)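 Lymphoma cells seeded at 5000 cells/well, incubated 24 h, then exposed to compounds for 72 h. Viability read by CellTiter-Glo luminescence. GI50 from dose−response curves, mean of two or three independent experiments in triplicate.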

[4] = Clearance in mouse liver microsomes by LC-MS/MS analysis; type: ADME; settings: read-out: CLH
Summary of the method: (§4)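 Liver microsomes incubated with compound and NADPH at 37 °C. Samples taken at several time points, centrifuged, and supernatants analyzed by LC−MS/MS. t1/2 and CL calculated by first-order kinetics. Testosterone, propranolol and clozapine served as positive controls.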

[5] = biological target: Receptor tyrosine-protein kinase erbB-2 (Homo sapiens, UniProt P04626); experiment: Inhibition of HER2 (unknown origin) after 1 hr by HTRF assay; summary of the method: as §1
Chain of Receptor tyrosine-protein kinase erbB-2 (P04626 whole entry): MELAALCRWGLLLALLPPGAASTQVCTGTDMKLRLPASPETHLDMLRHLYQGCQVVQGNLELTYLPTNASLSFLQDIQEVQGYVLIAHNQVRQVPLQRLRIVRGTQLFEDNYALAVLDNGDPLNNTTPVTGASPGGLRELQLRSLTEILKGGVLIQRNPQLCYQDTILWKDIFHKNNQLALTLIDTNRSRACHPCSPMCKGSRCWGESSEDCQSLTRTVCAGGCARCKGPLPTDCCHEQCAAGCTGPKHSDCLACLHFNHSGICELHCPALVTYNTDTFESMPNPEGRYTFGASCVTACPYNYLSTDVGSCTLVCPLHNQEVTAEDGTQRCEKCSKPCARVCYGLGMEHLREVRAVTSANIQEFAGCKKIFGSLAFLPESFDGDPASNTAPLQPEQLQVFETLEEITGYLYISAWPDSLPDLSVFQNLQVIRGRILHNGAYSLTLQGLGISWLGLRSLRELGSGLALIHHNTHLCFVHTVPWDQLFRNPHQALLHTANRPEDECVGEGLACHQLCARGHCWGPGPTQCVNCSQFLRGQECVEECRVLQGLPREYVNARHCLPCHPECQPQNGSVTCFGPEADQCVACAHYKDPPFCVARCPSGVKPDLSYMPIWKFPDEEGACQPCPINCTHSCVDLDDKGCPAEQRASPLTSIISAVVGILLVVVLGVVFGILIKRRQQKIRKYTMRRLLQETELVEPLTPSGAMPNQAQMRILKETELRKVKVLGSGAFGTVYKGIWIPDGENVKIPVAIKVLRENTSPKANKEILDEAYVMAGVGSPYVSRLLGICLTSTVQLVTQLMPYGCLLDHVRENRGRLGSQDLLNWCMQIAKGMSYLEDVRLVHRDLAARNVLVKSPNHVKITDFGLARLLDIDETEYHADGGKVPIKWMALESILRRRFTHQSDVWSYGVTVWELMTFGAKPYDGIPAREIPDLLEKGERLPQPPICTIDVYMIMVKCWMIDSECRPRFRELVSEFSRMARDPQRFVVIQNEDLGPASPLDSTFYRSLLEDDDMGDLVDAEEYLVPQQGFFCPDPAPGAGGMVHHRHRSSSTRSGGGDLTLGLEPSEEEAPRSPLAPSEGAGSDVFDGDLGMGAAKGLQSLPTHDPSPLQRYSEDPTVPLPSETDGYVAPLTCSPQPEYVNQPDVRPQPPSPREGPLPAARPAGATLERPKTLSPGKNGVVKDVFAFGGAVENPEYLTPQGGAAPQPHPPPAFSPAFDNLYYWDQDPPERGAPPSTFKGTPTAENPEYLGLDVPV

[6] = Cytotoxicity against human Pfeiffer cells assessed as growth inhibition after 72 hrs by CellTiter-Glo luminescent cell viability assay; type: functional; settings: Homo sapiens, Pfeiffer, 72 h; summary of the method: as §3
[7] = biological target: Tyrosine-protein kinase ITK/TSK (Homo sapiens, UniProt Q08881); experiment: Inhibition of Itk (unknown origin) after 1 hr by HTRF assay; summary of the method: as §1
Chain of Tyrosine-protein kinase ITK/TSK (Q08881 whole entry): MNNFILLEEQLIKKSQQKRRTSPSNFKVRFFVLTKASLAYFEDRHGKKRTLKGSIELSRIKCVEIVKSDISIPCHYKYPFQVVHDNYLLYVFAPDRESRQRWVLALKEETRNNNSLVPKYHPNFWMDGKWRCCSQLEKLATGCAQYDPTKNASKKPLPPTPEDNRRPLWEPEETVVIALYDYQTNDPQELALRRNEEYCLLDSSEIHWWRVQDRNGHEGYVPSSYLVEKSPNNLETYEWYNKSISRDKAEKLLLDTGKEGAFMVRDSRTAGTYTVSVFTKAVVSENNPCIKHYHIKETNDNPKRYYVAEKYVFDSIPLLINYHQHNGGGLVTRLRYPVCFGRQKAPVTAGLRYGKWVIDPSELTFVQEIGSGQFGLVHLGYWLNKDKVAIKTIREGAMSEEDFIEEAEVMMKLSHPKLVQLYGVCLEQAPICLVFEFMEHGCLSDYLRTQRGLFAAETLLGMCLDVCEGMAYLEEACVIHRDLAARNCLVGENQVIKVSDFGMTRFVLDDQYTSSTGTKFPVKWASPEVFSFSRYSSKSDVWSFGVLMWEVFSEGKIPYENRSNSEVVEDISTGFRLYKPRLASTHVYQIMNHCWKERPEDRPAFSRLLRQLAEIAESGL

[8] = Clearance in ICR mouse at 1 mg/kg, iv by LC-MS analysis; type: ADME, organism-based; parameters: dose 1 mg/kg, route intravenous; settings: in vivo; summary of the method: as §2
[9] = Cytotoxicity against human DOHH2 cells assessed as growth inhibition after 72 hrs by CellTiter-Glo luminescent cell viability assay; type: functional, DOHH-2; settings: Homo sapiens, DOHH-2, 72 h; summary of the method: as §3
[10] = biological target: T1, Tyrosine-protein kinase BTK; experiment: Binding affinity to Btk kinase domain (387 to 659) (unknown origin) assessed as compound-protein covalent adduct formation at 1:3 protein to compound molar ratio at 4 degC after 1 hr by LC-MS analysis
Summary of the method: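 Btk kinase domain (residues 387−659, MW 32136) incubated with 3 equiv of compound at 4 °C for 1 h. Mass spectrometry of the intact protein checked for mass peak shift consistent with 1-to-1 protein−compound adducts.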

[11] = biological target: T1, Tyrosine-protein kinase BTK; experiment: Irreversible inhibition of Btk phosphorylation at Tyr551 in human Ramos cells at 1 uM incubated for 1 hr followed by compound washout with fresh media measured after 2 hrs by Western blot analysis; type: cell-based
Summary of the method: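 Ramos cells (5 × 10⁵) seeded overnight, treated with compound 1 h, then washed out with fresh media for 2 h. Cells stimulated with goat anti-human IgM for 3−5 min, lysed by boiling in SDS buffer, and Btk Tyr551 phosphorylation assessed by Western blot.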

[12] = biological target: T1, Tyrosine-protein kinase BTK; experiment: Inhibition of Btk phosphorylation at Tyr551 in human Ramos cells after 1 hr by Western blot analysis; type: cell-based
[13] = biological target: Cytoplasmic tyrosine-protein kinase BMX (Homo sapiens, UniProt P51813); experiment: Inhibition of Bmx (unknown origin) after 1 hr by HTRF assay; summary of the method: as §1
[14] = Half life in mouse liver microsomes by LC-MS/MS analysis; type: ADME; summary of the method: as §4
[15] = biological target: Tyrosine-protein kinase TXK (Homo sapiens, UniProt P42681); experiment: Inhibition of Rlk (unknown origin) after 1 hr by HTRF assay; summary of the method: as §1
[16] = Stability of the compound in FaSSIF assessed as compound remaining at 1 uM measured at 24 hrs by LC-MS analysis; type: ADME; settings: read-out: Stability
Summary of the method: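 Compound solutions in FaSSIF shaken at 350 rpm at 37 °C. Samples taken at 2, 6, 10 and 24 h and quantified by LC−MS as % remaining.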

[17] = tested on: Liver microsomes (Mus musculus); experiment: Clearance in mouse liver microsomes by LC-MS/MS analysis
[18] = biological target: Tyrosine-protein kinase Blk (Homo sapiens, UniProt P51451); experiment: Inhibition of Blk (unknown origin) after 1 hr by HTRF assay; summary of the method: as §1
[19] = biological target: Tyrosine-protein kinase Tec (Homo sapiens, UniProt P42680); experiment: Inhibition of Tec (unknown origin) after 1 hr by HTRF assay; summary of the method: as §1
[20] = Volume of distribution at steady state in ICR mouse at 1 mg/kg, iv by LC-MS analysis; type: ADME, organism-based; parameters: dose 1 mg/kg, route intravenous; settings: in vivo, read-out: Vdss; summary of the method: as §2
[21] = biological target: T1, Tyrosine-protein kinase BTK; experiment: Inhibition of Btk in human Ramos cells assessed as inhibition of PLC-gamma2 phosphorylation at Tyr1217 after 1 hr by Western blot analysis; type: cell-based
[22] = Cytotoxicity against human SU-DHL6 cells assessed as growth inhibition after 72 hrs by CellTiter-Glo luminescent cell viability assay; type: functional, SU-DHL-6; settings: Homo sapiens, SU-DHL-6, 72 h; summary of the method: as §3
[23] = Solubility of the compound in FaSSIF; type: ADME
[24] = biological target: Tyrosine-protein kinase JAK3 (Homo sapiens, UniProt P52333); experiment: Inhibition of Jak3 (unknown origin) after 1 hr by HTRF assay; summary of the method: as §1
Chain of Tyrosine-protein kinase JAK3 (P52333 whole entry): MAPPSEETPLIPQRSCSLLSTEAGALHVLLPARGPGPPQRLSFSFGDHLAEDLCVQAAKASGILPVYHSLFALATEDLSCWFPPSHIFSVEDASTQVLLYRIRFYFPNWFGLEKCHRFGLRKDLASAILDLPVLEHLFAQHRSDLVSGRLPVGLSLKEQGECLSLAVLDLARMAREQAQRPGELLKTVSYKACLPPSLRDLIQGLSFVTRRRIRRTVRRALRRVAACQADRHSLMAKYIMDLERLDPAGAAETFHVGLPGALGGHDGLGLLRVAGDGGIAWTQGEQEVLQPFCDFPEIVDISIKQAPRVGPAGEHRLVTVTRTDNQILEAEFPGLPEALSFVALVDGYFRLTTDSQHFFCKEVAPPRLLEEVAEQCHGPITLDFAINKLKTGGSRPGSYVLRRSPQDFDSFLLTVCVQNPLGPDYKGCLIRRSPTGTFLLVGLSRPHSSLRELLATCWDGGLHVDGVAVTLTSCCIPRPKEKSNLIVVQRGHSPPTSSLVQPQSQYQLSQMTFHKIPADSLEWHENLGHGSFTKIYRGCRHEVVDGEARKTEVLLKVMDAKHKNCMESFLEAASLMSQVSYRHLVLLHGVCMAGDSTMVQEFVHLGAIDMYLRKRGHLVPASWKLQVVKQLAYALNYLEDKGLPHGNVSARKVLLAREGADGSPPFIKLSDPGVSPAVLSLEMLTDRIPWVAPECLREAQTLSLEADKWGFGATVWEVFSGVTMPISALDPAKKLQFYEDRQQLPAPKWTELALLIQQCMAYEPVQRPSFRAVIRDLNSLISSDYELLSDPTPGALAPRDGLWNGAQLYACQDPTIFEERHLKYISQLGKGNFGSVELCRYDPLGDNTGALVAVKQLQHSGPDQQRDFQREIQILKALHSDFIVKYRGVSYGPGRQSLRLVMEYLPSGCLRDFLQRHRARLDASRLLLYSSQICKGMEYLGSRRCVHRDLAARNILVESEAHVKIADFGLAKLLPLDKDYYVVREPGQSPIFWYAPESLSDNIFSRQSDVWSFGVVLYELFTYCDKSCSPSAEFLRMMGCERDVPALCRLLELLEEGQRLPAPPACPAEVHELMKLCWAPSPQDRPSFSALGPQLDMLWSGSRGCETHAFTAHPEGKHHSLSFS

[25] = biological target: Epidermal growth factor receptor (Homo sapiens, UniProt P00533); experiment: Inhibition of EGFR (unknown origin) after 1 hr by HTRF assay
Summary of the method: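 Commercial recombinant kinase, assayed in the HTRF KinEase format following the kit protocol. Enzyme and inhibitor were preincubated for a fixed 10 min before the reaction.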

Cc1ccc(NC(=O)c2cccc(C(F)(F)F)c2)cc1C(=O)Nc1cnc(N)nc1
IC50 [1]: 3420 nM

Cc1ccc(NC(=O)c2cccc(C(F)(F)F)c2)cc1C(=O)Nc1cnc(Nc2cccc(NC(=O)CCl)c2)nc1
IC50 [1]: 15 nM

Cc1ccc(NC(=O)C2CC2)cc1C(=O)Nc1cnc(Nc2cccc(N)c2)nc1
IC50 [1]: 4950 nM

Cc1ccc(NC(=O)c2cccc(C(F)(F)F)c2)cc1C(=O)Nc1cnc(Nc2ccccc2)nc1
IC50 [1]: 133 nM

Cc1ccc(NC(=O)c2cccc(C(F)(F)F)c2)cc1C(=O)Nc1cnc(Nc2cccc(C(F)(F)F)c2)nc1
IC50 [1]: 304 nM

Nc1cccc(Nc2ncc(NC(=O)c3cc(NC(=O)c4cccc(C(F)(F)F)c4)ccc3F)cn2)c1
IC50 [1]: 47 nM

C=CC(=O)NCC(=O)Nc1cccc(Nc2ncc(NC(=O)c3cc(NC(=O)c4cccc(C(F)(F)F)c4)ccc3C)cn2)c1
IC50 [2]: 3.3 nM | half-life [3]: 36 min | GI50 (WSU-NHL): 29 nM | microsomal CLint [4]: 28.1 µL/min/mg | IC50 [5]: 7 nM | GI50 [6]: 8 nM | IC50 [7]: > 30000 nM | clearance [8]: 11.5 mL/min/kg | GI50 [9]: 40 nM | IC50 [1]: < 4.4 nM | Activity [10]: Active | inhibition [11]: Active | IC50 [12]: 13 nM | IC50 [13]: 0.71 nM | half-life [14]: 35.4 min | IC50 [15]: 1.4 nM | remaining at 24 h, 1 µM [16]: 99% | CLH [17]: 49.8 mL/min/kg | IC50 [18]: 4.2 nM | IC50 [19]: 6.3 nM | Vd [20]: 0.13 L/kg | IC50 [21]: 13 nM | GI50 [22]: 43 nM | solubility [23]: 2.23 µM (≈ 1.38 µg/mL) | IC50 [24]: 6370 nM | IC50 [25]: 7 nM

Cc1ccc(NC(=O)/C=C/c2ccccc2)cc1C(=O)Nc1cnc(Nc2cccc(N)c2)nc1
IC50 [1]: 24 nM

Nc1cccc(Nc2ncc(NC(=O)c3cccc(C(=O)Nc4cccc(C(F)(F)F)c4)c3)cn2)c1
IC50 [1]: 45 nM

Cc1ccc(NC(=O)c2cc(Cl)cc(C(F)(F)F)c2)cc1C(=O)Nc1cnc(Nc2cccc(N)c2)nc1
IC50 [1]: 18 nM

C=CC(=O)Nc1cccc(Nc2ncc(NC(=O)c3cc(NC(=O)c4ccc(Cl)c(C(F)(F)F)c4)ccc3C)cn2)c1
IC50 [1]: 11 nM

Cc1ccc(NC(=O)c2cccc(Cl)c2)cc1C(=O)Nc1cnc(Nc2cccc(N)c2)nc1
IC50 [1]: 20 nM

Cc1ccc(NC(=O)c2cccc(C(F)(F)F)c2)cc1C(=O)Nc1cnc(Nc2cccc(F)c2)nc1
IC50 [1]: 52 nM

Cc1ccc(NC(=O)Nc2cccc(C(F)(F)F)c2)cc1C(=O)Nc1cnc(Nc2cccc(N)c2)nc1
IC50 [1]: 63 nM

Cc1ccc(NC(=O)c2cccc(F)c2)cc1C(=O)Nc1cnc(Nc2cccc(N)c2)nc1
IC50 [1]: 166 nM

C=CC(=O)N(C(=O)C=C)c1cccc(Nc2ncc(NC(=O)c3cc(NC(=O)c4cccc(C(F)(F)F)c4)ccc3C)cn2)c1
IC50 [1]: 208 nM

Cc1ccc(NC(=O)c2cccc(C(F)(F)F)c2)cc1C(=O)Nc1cnc(NC2CC2)nc1
IC50 [1]: 2150 nM

C=CC(=O)Nc1cccc(Nc2ncc(NC(=O)c3cc(NC(=O)c4ccc5ccccc5c4)ccc3C)cn2)c1
IC50 [1]: 22 nM

C/C=C/C(=O)Nc1cccc(Nc2ncc(NC(=O)c3cc(NC(=O)c4cccc(C(F)(F)F)c4)ccc3C)cn2)c1
IC50 [1]: 36 nM
